This is an account of results in PMC3501882 (Diabetes, 2012).

Residues, ends and D or L forms follow the SMILES beside them.

The format of series [1] is physicochemical. Particulars: poorly soluble peptides were used as suspensions in assays.
The subject of a further series is BDC-2.5 T-cell clone. Description: IFN-γ response of T-cell clone to antigen. The series is classed as cell-based, NOD mouse. Particulars: for IFN-γ response of BDC-2.5 to peptide (in words): increasing peptide concentrations, before and after TGase treatment, Fig. 1B, 1C.
The subject of a further series is PD-12.4.4 T-cell clone. Description: IFN-γ response of insulin-reactive T-cell clone to antigen. Particulars: for IFN-γ response of PD-12.4.4 to peptide (in words): increasing peptide concentrations, Fig. 1A, 1D. It counts as cell-based, NOD mouse.
For series [2], the system named is CD4 T cells from BDC-2.5 TCR-Tg mice. Put plainly: T-cell proliferation assay. Particulars: for Proliferative response of BDC-2.5 TCR-Tg CD4 T cells (in words): Fig. 2A, WE14 at 200 μg/mL (120 μmol/L). It counts as cell-based, mouse. Put shortly:
(§1)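 Spleen cells from TCR-transgenic NOD mice (2–5 months old) labeled with 2.5 μmol/L CFSE. Cultured at 1 × 10^6/well with peptide antigen, medium, or anti-CD3ε 0.1 μg/mL for 4 days. Cells stained for CD4 and analysed by flow cytometry, gated on CD4/lymphocyte events. Read-out: percentage of divided cells, mean and SD per mouse over two independent experiments.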

Series [3] has as its system CD4 T cells from BDC-6.9 TCR-Tg mice. Put plainly: T-cell proliferation assay. The series is classed as cell-based, mouse. Particulars: Fig. 2A; negative control T cells. Put shortly:
as §1

In series [4] the test system is guinea pig transglutaminase. Particulars: increasing putrescine 0.06–15.6 mmol/L in the reaction mixture; gel lanes 2–10.

As for `CSCC[C@H](NC(=O)[C@H](CCCNC(=N)N)NC(=O)[C@H](CO)NC(=O)[C@@H](N)Cc1c[nH]c2ccccc12)C(=O)N[C@@H](CC(=O)O)C(=O)N[C@@H](CCC(N)=O)C(=O)N[C@@H](CC(C)C)C(=O)N[C@@H](C)C(=O)N[C@@H](CCCCN)C(=O)N[C@@H](CCC(=O)O)C(=O)N[C@@H](CC(C)C)C(=O)N[C@H](C(=O)N[C@@H](C)C(=O)N[C@@H](CCC(=O)O)C(=O)O)[C@@H](C)O` [WE14] (H-WSRMDQLAKELTAE-OH), the “Solubility in water (in words)” value in series [1] was “solubilized directly in sterile water”.

As to KCNTATCATQRLANFLVRSS [KS20], in the series on BDC-2.5 T-cell clone, the “IFN-γ response of BDC-2.5 to peptide (in words)” value was “remain inactive”. In addition, the “IFN-γ response of PD-12.4.4 to peptide (in words)” value with PD-12.4.4 T-cell clone is given as “did not respond”. In addition, the “Proliferative response of BDC-2.5 TCR-Tg CD4 T cells (in words)” value in series [2] is “no proliferative response”. The “Effect of TGase treatment of the peptide on T-cell proliferation” value in series [2] (any peptide concentration tested, data not shown) was “did not alter the T-cell proliferation responses”. Also, the “Proliferative response of BDC-6.9 TCR-Tg CD4 T cells (in words)” value in series [3] is “no proliferative response”.

In the case of “FVKQHLCGSHLVEALYLVCGERGFFYTPMS [insulin B-chain]”, the “IFN-γ response of BDC-2.5 to peptide (in words)” value in the series with BDC-2.5 T-cell clone is “remain inactive”. The “Effect of TGase treatment on PD-12.4.4 response” value in the series on PD-12.4.4 T-cell clone (Fig. 1D) is recorded as “not increased significantly”. Also, the “IFN-γ response of PD-12.4.4 to peptide (in words)” value with PD-12.4.4 T-cell clone is recorded as “responded”. The “Solubility in water (in words)” value in series [1] is recorded as “only poorly soluble in water”.

EKAHRPIWARMDAKK: the “Proliferative response of BDC-2.5 TCR-Tg CD4 T cells (in words)” value in series [2] is given as “responded”.

For WSRMDELAKELTAE [WE14-Q6E], in the series with BDC-2.5 T-cell clone, the “IFN-γ response of BDC-2.5 to peptide (in words)” value is listed as “no better than unmodified WE14”. In addition, in series [1], the “Solubility in water (in words)” value is “solubilized directly in sterile water”.

With DTKVMKCVLEVISD [ChgA29–42], the “Effect of TGase treatment on antigenicity of the peptide” value in the series with BDC-2.5 T-cell clone (BDC-2.5 (for WE14 also BDC-10.1 and BDC-9.46), IFN-γ ELISA) was “did not lead to an increase of antigenicity”. Also, the “IFN-γ response of BDC-2.5 to peptide (in words)” value with BDC-2.5 T-cell clone was “not antigenic”. Besides, the “IFN-γ response of PD-12.4.4 to peptide at 66 μg/mL” value in the series with PD-12.4.4 T-cell clone (66 μg/mL (42 μmol/L), in the absence of TGase) was “very small PD-12.4.4 response”. The “IFN-γ response of PD-12.4.4 to peptide (in words)” value in the series with PD-12.4.4 T-cell clone is “not antigenic at higher or lower peptide concentrations”. Further, in series [2], the “Proliferative response of BDC-2.5 TCR-Tg CD4 T cells (in words)” value is recorded as “no proliferative response”. Moreover, in series [3], the “Proliferative response of BDC-6.9 TCR-Tg CD4 T cells (in words)” value was “no proliferative response”. Moreover, the “Solubility in water (in words)” value in series [1] is listed as “only poorly soluble in water”.

As for `NCCCCN` [putrescine], the “Effect of putrescine on antigenicity of β-Mem positive control antigen” value with BDC-2.5 T-cell clone (data not shown) is given as “did not affect the antigenicity”. Also, the “Effect of inhibitor in TGase reaction on BDC-2.5 response to converted peptide” value in the series on BDC-2.5 T-cell clone (increasing putrescine 0.06–15.6 mmol/L, Fig. 6A top, lanes 2–10) was “diminished T-cell responses”. For the same compound, the “Effect of inhibitor on TGase-catalysed WE14 oligomerization” value in series [4] is given as “decreasing peptide oligomerization”.
